Source: ChEMBL document CHEMBL3085659, “Synthesis, antiproliferative and apoptosis-inducing activity of thiazolo[5,4-d]pyrimidines” (Eur J Med Chem, 2013)
The source made the active and inactive calls. The rule behind the calls is not given here.

Assays:
HL-60 [1] = test: Cell cycle arrest in human HL60 cells assessed as accumulation at S phase at 20 uM after 24 hrs using propidium iodide staining by flow cytometry (reference value: 50%); type: functional
[2] = Antiproliferative activity against human NCI-H322 cells assessed as growth inhibition at 10 uM after 48 hrs by SRB assay; type: functional; conditions: NCI-H322, 48 h, read-out: GI
HL-60 [3] = test: Induction of apoptosis in human HL60 cells assessed as loss of mitochondrial potential at 5 uM after 24 hrs using rhodamine-123 staining by flow cytometric analysis (reference value: 2%); type: functional
HL-60 [4] = test: Cell cycle arrest in human HL60 cells assessed as accumulation at S phase at 5 uM after 24 hrs using propidium iodide staining by flow cytometry (reference value: 50%); type: functional
HL-60 [5] = test: Cell cycle arrest in human HL60 cells assessed as accumulation at G2 phase at 30 uM after 24 hrs using propidium iodide staining by flow cytometry (reference value: 10%); type: functional
HL-60 [6] = test: Induction of apoptosis in human HL60 cells assessed as cleavage of PARP1 after 24 hrs by Western blot analysis; type: functional, cell-based
Method in brief: (§1)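 Cells treated 24 h (HL-60 at 5, 20, 30 µM; A549 at 1, 3, 10 µM); RIPA lysates, 70 µg protein resolved by SDS-PAGE, transferred to PVDF, blocked in 5% milk, probed for PARP-1 and procaspase-3 with HRP secondaries, ECL detection.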

T98G = test: Antiproliferative activity against human T98G cells assessed as growth inhibition at 10 uM after 48 hrs by SRB assay; type: functional; conditions: read-out: GI
A549 [7] = test: Antiproliferative activity against human A549 cells assessed as growth inhibition at 10 uM after 48 hrs by SRB assay; type: functional; conditions: A549, 48 h, read-out: GI
A-431 = test: Antiproliferative activity against human A431 cells assessed as growth inhibition at 10 uM after 48 hrs by SRB assay; type: functional; conditions: A-431, 48 h, read-out: GI
HL-60 [8] = test: Cell cycle arrest in human HL60 cells assessed as accumulation at G2 phase at 5 uM after 24 hrs using propidium iodide staining by flow cytometry (reference value: 10%); type: functional
HL-60 [9] = test: Antiproliferative activity against human HL60 cells after 48 hrs by SRB assay; type: functional, cell-based; conditions: HL-60, 48 h
PC-3 [10] = test: Antiproliferative activity against human PC3 cells assessed as growth inhibition at 10 uM after 48 hrs by SRB assay; type: functional; conditions: PC-3, 48 h, read-out: GI
[11] = Antiproliferative activity against human MIAPaCa2 cells assessed as growth inhibition at 10 uM after 48 hrs by SRB assay; type: functional; conditions: MIA PaCa-2, 48 h, read-out: GI
HL-60 [12] = test: Induction of apoptosis in human HL60 cells assessed as loss of mitochondrial potential at 20 uM after 24 hrs using rhodamine-123 staining by flow cytometric analysis (reference value: 2%); type: functional
T47D [13] = test: Antiproliferative activity against human T47D cells assessed as growth inhibition at 10 uM after 48 hrs by SRB assay; type: functional; conditions: read-out: GI
HL-60 [14] = test: Induction of apoptosis in human HL60 cells at 5 uM after 24 hrs using propidium iodide staining by flow cytometry (reference value: 5%); type: functional
[15] = Antiproliferative activity against human MIAPaCa2 cells after 48 hrs by SRB assay; type: functional, cell-based; conditions: MIA PaCa-2, 48 h
HL-60 [16] = test: Cell cycle arrest in human HL60 cells assessed as accumulation at G1 phase at 5 uM after 24 hrs using propidium iodide staining by flow cytometry (reference value: 40%); type: functional
HL-60 [17] = test: Cell cycle arrest in human HL60 cells assessed as accumulation at G1 phase at 30 uM after 24 hrs using propidium iodide staining by flow cytometry (reference value: 40%); type: functional
PC-3 [18] = test: Antiproliferative activity against human PC3 cells after 48 hrs by SRB assay; type: functional, cell-based; conditions: PC-3, 48 h
HL-60 [19] = test: Cell cycle arrest in human HL60 cells assessed as accumulation at G2 phase at 20 uM after 24 hrs using propidium iodide staining by flow cytometry (reference value: 10%); type: functional
HL-60 [20] = test: Cell cycle arrest in human HL60 cells assessed as accumulation at G1 phase at 20 uM after 24 hrs using propidium iodide staining by flow cytometry (reference value: 40%); type: functional
A549 [21] = test: Antiproliferative activity against human A549 cells after 48 hrs by SRB assay; type: functional, cell-based; conditions: A549, 48 h
HL-60 [22] = test: Induction of apoptosis in human HL60 cells assessed as loss of mitochondrial potential at 30 uM after 24 hrs using rhodamine-123 staining by flow cytometric analysis (reference value: 2%); type: functional
HL-60 [23] = test: Induction of apoptosis in human HL60 cells assessed as reduction of procaspase-3 expression after 24 hrs by Western blot analysis; type: functional, cell-based; method in brief: as §1
HL-60 [24] = test: Induction of apoptosis in human HL60 cells assessed as morphological changes at 5 to 30 uM after 24 hrs using DAPI staining by fluorescence microscopic analysis; type: functional, cell-based
Method in brief: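 HL-60 treated 24 h at indicated concentrations, then methanol-fixed, DAPI-stained and examined by fluorescence microscopy for cellular and nuclear apoptotic morphology, following the A549 protocol.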

HL-60 [25] = test: Cell cycle arrest in human HL60 cells assessed as accumulation at S phase at 30 uM after 24 hrs using propidium iodide staining by flow cytometry (reference value: 50%); type: functional
T47D [26] = test: Antiproliferative activity against human T47D cells after 48 hrs by SRB assay; type: functional, cell-based
HL-60 [27] = test: Induction of apoptosis in human HL60 cells at 30 uM after 24 hrs using propidium iodide staining by flow cytometry (reference value: 5%); type: functional
HL-60 [28] = test: Induction of apoptosis in human HL60 cells at 20 uM after 24 hrs using propidium iodide staining by flow cytometry (reference value: 5%); type: functional
HL-60 [29] = test: Antiproliferative activity against human HL60 cells assessed as growth inhibition at 10 uM after 48 hrs by SRB assay; type: functional; conditions: HL-60, 48 h, read-out: GI

Structure (SMILES): c1ccc(Nc2nc3c(N4CCOCC4)ncnc3s2)cc1
- Activity (HL-60 [1]): 42%
- inhibition of growth at 10 µM [2]: 7%
- Activity (HL-60 [3]): 9%
- Activity (HL-60 [4]): 45%
- Activity (HL-60 [5]): 5%
- Activity (HL-60 [6]): Dose-dependent effect
- inhibition of growth at 10 µM (T98G): 26%
- inhibition of growth at 10 µM (A549 [7]): 38%
- inhibition of growth at 10 µM (A-431): 4%
- Activity (HL-60 [8]): 12%
- IC50 (HL-60 [9]): 8 µM
- inhibition of growth at 10 µM (PC-3 [10]): 45%
- inhibition of growth at 10 µM [11]: 12%
- Activity (HL-60 [12]): 16%
- inhibition of growth at 10 µM (T47D [13]): 12%
- Activity (HL-60 [14]): 9%
- IC50 [15]: 54 µM
- Activity (HL-60 [16]): 43%
- Activity (HL-60 [17]): 41%
- IC50 (PC-3 [18]): 17 µM
- Activity (HL-60 [19]): 7%
- Activity (HL-60 [20]): 51%
- IC50 (A549 [21]): 13 µM
- Activity (HL-60 [22]): 26%
- Activity (HL-60 [23]): Dose-dependent effect
- Activity (HL-60 [24]): Active
- Activity (HL-60 [25]): 54%
- IC50 (T47D [26]): 59 µM
- Activity (HL-60 [27]): 24%
- Activity (HL-60 [28]): 12%
- inhibition of growth at 10 µM (HL-60 [29]): 59%
